# Assay results reported in PubChem BioAssay.
# Activity calls are given as the source filed them.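 The calls were made as follows: active = current rise at least 3 SD above the untreated control mean in each of two repeat wells; inactive = the rest.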
# Target: Potassium voltage-gated channel subfamily KQT member 1 (Homo sapiens) (UniProt P51787)
# Assay: KCNQ1 activators by electrophysiology – IonWorks patch clamp, KCNQ1-CHO cells, orthogonal assay for KCNQ1 potentiator project, confirmation (AID 493184);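 as to current potentiation: percent change of the same well's current before compound addition so 0% = no change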
# Settings: automated patch clamp current, at 10 µM; active compounds read high
# Procedure, shortened: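 Test system: KCNQ1-expressing CHO cells. Medium: pH 7.4 external bath. Probe or stimulus: voltage step from -90 mV holding to +40 mV, 2,000 ms. Compound: 10 µM final, single point. Detection: automated perforated-patch electrophysiology. Read-out: percent current increase versus pre-compound level. Repeats: two replicates.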
# Chain of Potassium voltage-gated channel subfamily KQT member 1 (Homo sapiens) (P51787 whole entry, looked up): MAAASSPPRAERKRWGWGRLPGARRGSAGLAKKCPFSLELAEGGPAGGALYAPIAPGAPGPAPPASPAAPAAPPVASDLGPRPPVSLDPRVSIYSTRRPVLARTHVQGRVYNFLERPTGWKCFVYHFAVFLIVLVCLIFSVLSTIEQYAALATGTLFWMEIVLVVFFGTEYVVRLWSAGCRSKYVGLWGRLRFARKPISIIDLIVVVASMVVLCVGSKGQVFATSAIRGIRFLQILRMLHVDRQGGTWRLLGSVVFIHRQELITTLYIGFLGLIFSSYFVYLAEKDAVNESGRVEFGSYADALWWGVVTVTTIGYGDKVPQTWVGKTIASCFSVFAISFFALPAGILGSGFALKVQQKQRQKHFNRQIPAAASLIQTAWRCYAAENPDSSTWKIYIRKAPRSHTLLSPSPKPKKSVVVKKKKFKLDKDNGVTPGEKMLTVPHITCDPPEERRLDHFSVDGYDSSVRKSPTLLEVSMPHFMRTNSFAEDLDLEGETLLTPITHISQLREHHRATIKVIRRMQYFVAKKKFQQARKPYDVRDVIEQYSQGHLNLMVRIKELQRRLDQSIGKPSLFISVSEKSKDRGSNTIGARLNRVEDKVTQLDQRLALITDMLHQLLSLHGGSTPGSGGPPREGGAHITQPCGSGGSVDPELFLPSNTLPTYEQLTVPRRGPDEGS
Compound,outcome,current potentiation
O=C(c1ccc(COc2c(F)c(F)cc(F)c2F)o1)N1CCN(c2ccc(Cl)cc2)CC1,inactive,
S=c1[nH]nc(-c2ccccc2)n1/N=C/c1ccc(-c2ccccc2Cl)o1,inactive,
CCc1ccc(C2c3[nH]c4ccccc4c3CCN2C(=O)CN2CCN(CC)CC2)cc1 (configuration not stated),inactive,
O=[N+]([O-])c1ccc(C(O)C(CO)NC(=S)Nc2ccccc2)cc1 (configuration not stated),inactive,
O=C(NC(=S)NC1CCCc2ccccc21)c1ccc(F)cc1 (configuration not stated),inactive,
COc1cccc(CN2CCN(Cc3cc4ccccc4[nH]3)CC2CCO)c1 (configuration not stated),inactive,
O=C(NC(=S)Nc1nc2c(ccc3ccccc32)s1)c1cccs1,inactive,
N=C1/C(=C\c2ccc(-c3cccc(Cl)c3)o2)C(=O)N=C2SC=C(c3ccccc3)N12,inactive,
Cc1ccc(-c2nn(-c3ccccc3)cc2/C=N/n2c(-c3cccs3)n[nH]c2=S)cc1,inactive,
CC(C)(C)c1ccc(CN2N=Nc3ccccc3S2(=O)=O)cc1,inactive,
Cc1cccc(-n2c(=S)[nH]c3c(oc4ccccc43)c2=O)c1,inactive,
O=C(c1nnsc1S(=O)c1ccc(Cl)cc1)N1CCOCC1 (configuration not stated),inactive,
O=C(NNc1c2ccccc2nc2ccccc12)c1ccccc1Cl,inactive,
CN(C)CCCNc1cc(-c2ccccc2)nc2cc(-c3cccc(F)c3)nn12,inactive,
COc1cccc(NC(=O)CSCc2cc(=O)n3ccsc3n2)c1,inactive,
Cc1ccc(/C=C2\SC(=S)N(NS(=O)(=O)c3ccc(C)cc3)C2=O)cc1,,21.1% (active)
COc1ccc(/C=C(\NC(=O)c2cccs2)C(=O)N2CCOCC2)cc1OC,inactive,
